Measured values pooled from the literature.
Protocols differ between the studies behind these lines.
Target: Ephrin type-B receptor 1 (EPHB1, Homo sapiens, UniProt P54762)
Residues used in one study (P54762 18-984): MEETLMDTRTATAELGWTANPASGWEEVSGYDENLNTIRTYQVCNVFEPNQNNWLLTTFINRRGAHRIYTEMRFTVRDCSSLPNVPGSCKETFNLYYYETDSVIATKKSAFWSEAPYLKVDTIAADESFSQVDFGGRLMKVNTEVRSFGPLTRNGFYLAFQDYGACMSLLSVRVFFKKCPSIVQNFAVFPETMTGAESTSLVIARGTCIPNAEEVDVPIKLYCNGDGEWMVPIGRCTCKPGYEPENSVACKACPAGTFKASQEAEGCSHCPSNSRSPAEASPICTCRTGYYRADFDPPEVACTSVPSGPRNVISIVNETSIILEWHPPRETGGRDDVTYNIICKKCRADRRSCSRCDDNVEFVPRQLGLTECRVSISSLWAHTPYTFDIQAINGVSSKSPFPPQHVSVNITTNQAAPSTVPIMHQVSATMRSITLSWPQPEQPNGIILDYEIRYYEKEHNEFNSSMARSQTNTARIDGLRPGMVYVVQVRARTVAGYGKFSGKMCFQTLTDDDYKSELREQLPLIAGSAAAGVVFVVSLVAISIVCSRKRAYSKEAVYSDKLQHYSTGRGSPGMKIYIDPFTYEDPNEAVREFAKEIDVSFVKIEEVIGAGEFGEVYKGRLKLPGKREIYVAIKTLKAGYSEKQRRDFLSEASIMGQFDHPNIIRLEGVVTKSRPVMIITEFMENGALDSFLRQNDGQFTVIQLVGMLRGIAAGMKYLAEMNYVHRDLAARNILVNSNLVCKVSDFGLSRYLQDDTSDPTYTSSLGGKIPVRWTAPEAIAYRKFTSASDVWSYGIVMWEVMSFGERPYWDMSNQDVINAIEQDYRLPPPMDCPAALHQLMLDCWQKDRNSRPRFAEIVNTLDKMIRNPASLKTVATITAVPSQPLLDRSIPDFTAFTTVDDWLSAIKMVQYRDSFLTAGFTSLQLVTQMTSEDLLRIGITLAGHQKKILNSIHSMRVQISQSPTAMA

With `O=C(Nc1c[nH]nc1C(=O)NC1CCNCC1)c1cc(F)cc(F)c1` the remaining binding was 100% (binding; competition with immobilised ligand; 1 µM).
The remaining binding of `N#CC1(c2ccccn2)CCN(Cc2cc(C(=O)N3CCCC3)c(=O)n3ccccc23)CC1` is reported as 91% (cell-free assay; competition with immobilised ligand; 1 µM).
`CN(C)c1ncc(F)c(-c2cnn3ncccc23)n1` gave a remaining binding of 100% (binding; 1 µM).
`CC(C)(O)c1cncc(-c2nc3ccc(F)cc3n2C2CC2)c1` gave a remaining binding of 100% (cell-free assay; competition with immobilised ligand; 1 µM).
With `COc1cnc(Nc2cccc(S(N)(=O)=O)c2)nc1N1CCN(c2ccccc2)C(=O)C1` the remaining binding was 100% (binding; competition with immobilised ligand; 1 µM).
The remaining binding of `O=C(c1ccc(Nc2ncc(Cl)c(-c3cc4ccccc4s3)n2)cc1)N1CCC(N2CCCC2)CC1` is reported as 33% (binding; competition with immobilised ligand; 1 µM).
`Cc1cc(NC(=O)c2cccc(S(F)(F)(F)(F)F)c2)cc(-n2ccn3nc(-c4cccnc4)cc23)c1` gave a remaining binding of 100% (cell-free assay; competition with immobilised ligand; 1 µM).
`CC1CCCN1c1nccc(-c2cnn3ncccc23)n1` (stereo not drawn) has a remaining binding of 100% (binding; 1 µM).
`CNCc1ccccc1-c1csc([C@H](C)Nc2nc(C)nc3cc(OC)c(OC)cc23)c1` has a remaining binding of 100% (cell-free assay; competition with immobilised ligand; 1 µM).
`Nc1ncc2c(n1)-c1c([nH]c3ccc(C#CC4CC4)cc13)CCCC2` has a remaining binding of 92% (binding; competition with immobilised ligand; 1 µM).
For `Cc1cnc(Nc2ccc(C(=O)N3CCC(N4CCCC4)CC3)cc2)nc1-c1cc2ccccc2s1`, the remaining binding was 4.4% (binding; competition with immobilised ligand; 1 µM).
For `FC(F)(F)Oc1cccc(-c2cnc3ccc(-c4ccncc4)nn23)c1`, the remaining binding was 82% (cell-free assay; competition with immobilised ligand; 5 µM).
For `COc1ncc2cc3ccccc3nc2c1C#N`, the remaining binding was 91% (cell-free assay; competition with immobilised ligand; 5 µM).
For `C[C@H]1CCN(c2nccc(-c3cnn4ncccc34)n2)C1`, the remaining binding was 100% (binding; 1 µM).
For `O=C(c1ccc(Nc2ncc(Cl)c(-c3ccc(Cl)s3)n2)cc1)N1CCC(N2CCCC2)CC1`, the remaining binding was 30% (binding; competition with immobilised ligand; 1 µM).
For `C=CC(=O)N1CCC(C(=O)NCC(=O)N2CCN(c3nc(-c4cnc(N)nc4C(F)F)nc(N4CCOCC4)n3)CC2)CC1`, the remaining binding was 100% (binding; competition with immobilised ligand; 1 µM).
With `N[C@@H]1CCN(c2nccc(-c3cnn4ncccc34)n2)C1` the remaining binding was 96% (binding; 1 µM).
For `O=C(N[C@H]1CCCCC/C=C\C2C[C@@]2(C(=O)O)NC(=O)[C@@H]2C[C@@H](Oc3ccncc3)CN2C1=O)OC1CCCC1` (stereo partly drawn), the remaining binding was 100% (cell-free assay; competition with immobilised ligand; 1 µM).
`CN(CCCC(F)(F)F)c1nccc(-c2cnn3ncccc23)n1` gave a remaining binding of 91% (binding; 1 µM).
`O=c1nc(-c2ccccn2)sc2ccccc12` gave a remaining binding of 88% (cell-free assay; competition with immobilised ligand; 1 µM).
For `c1cncc(-c2cccc(Nc3nccc(NC4CCCCC4)n3)c2)c1`, the remaining binding was 81% (binding; competition with immobilised ligand; 10 µM).
